This note sets out measurements from ChEMBL document CHEMBL1121923, “N2- and C-7 substituted actinomycin D analogues: synthesis, DNA-binding affinity, and biochemical and biological properties. Structure-activity relationship” (J Med Chem, 1981).

This data set is filed under the species Bos taurus. Kind of data set: Thermal denaturation (deltaTm) of compound against calf thymus DNA was measured. It counts as ADME. The following applies: cattle, in vitro. The essentials: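 Calf thymus DNA (MW 100 000–500 000) in 0.01 M phosphate, 5 × 10^-3 M EDTA, pH 7.0; drug 7 × 10^-4 M, DNA nucleotide 7 × 10^-3 M; 259 nm absorbance read at 0.25–1.0 °C steps; Tm taken at 50% hyperchromicity; ΔTm = complex Tm minus DNA Tm.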
With `Cc1c2oc3c(C)c(OCc4ccc(Cl)c(Cl)c4)cc(C(=O)N[C@@H]4C(=O)N[C@H](C(C)C)C(=O)N5CCC[C@H]5C(=O)N(C)CC(=O)N(C)[C@@H](C(C)C)C(=O)O[C@@H]4C)c3nc-2c(C(=O)N[C@@H]2C(=O)N[C@H](C(C)C)C(=O)N3CCC[C@H]3C(=O)N(C)CC(=O)N(C)[C@@H](C(C)C)C(=O)O[C@@H]2C)c(N)c1=O`, the “Delta Tm” value is 0.
With `CCCCCCNc1c(C(=O)N[C@@H]2C(=O)N[C@H](C(C)C)C(=O)N3CCC[C@H]3C(=O)N(C)CC(=O)N(C)[C@@H](C(C)C)C(=O)O[C@@H]2C)c2nc3c(C(=O)N[C@@H]4C(=O)N[C@H](C(C)C)C(=O)N5CCC[C@H]5C(=O)N(C)CC(=O)N(C)[C@@H](C(C)C)C(=O)O[C@@H]4C)ccc(C)c3oc-2c(C)c1=O` the figure was 0; with `CCCCCCCCC/N=c1/cc(C(=O)N[C@@H]2C(=O)N[C@H](C(C)C)C(=O)N3CCC[C@H]3C(=O)N(C)CC(=O)N(C)[C@@H](C(C)C)C(=O)O[C@@H]2C)c2nc3c(C(=O)N[C@@H]4C(=O)N[C@H](C(C)C)C(=O)N5CCC[C@H]5C(=O)N(C)CC(=O)N(C)[C@@H](C(C)C)C(=O)O[C@@H]4C)c(N)c(O)c(C)c3oc-2c1C`, 1.1; with `CCCOc1cc(C(=O)N[C@@H]2C(=O)N[C@H](C(C)C)C(=O)N3CCC[C@H]3C(=O)N(C)CC(=O)N(C)[C@@H](C(C)C)C(=O)O[C@@H]2C)c2nc3c(C(=O)N[C@@H]4C(=O)N[C@H](C(C)C)C(=O)N5CCC[C@H]5C(=O)N(C)CC(=O)N(C)[C@@H](C(C)C)C(=O)O[C@@H]4C)c(N)c(=O)c(C)c-3oc2c1C`, 3.5.
On to `Cc1c2oc3c(C)c(O)c(N)c(C(=O)N[C@@H]4C(=O)N[C@H](C(C)C)C(=O)N5CCC[C@H]5C(=O)N(C)CC(=O)N(C)[C@@H](C(C)C)C(=O)O[C@@H]4C)c3nc-2c(C(=O)N[C@@H]2C(=O)N[C@H](C(C)C)C(=O)N3CCC[C@H]3C(=O)N(C)CC(=O)N(C)[C@@H](C(C)C)C(=O)O[C@@H]2C)cc1=N`, for which the “Delta Tm” value was found to be 8.2.
The result for `CCCCCCCCCNc1c(C(=O)N[C@@H]2C(=O)N[C@H](C(C)C)C(=O)N3CCC[C@H]3C(=O)N(C)CC(=O)N(C)[C@@H](C(C)C)C(=O)O[C@@H]2C)c2nc3c(C(=O)N[C@@H]4C(=O)N[C@H](C(C)C)C(=O)N5CCC[C@H]5C(=O)N(C)CC(=O)N(C)[C@@H](C(C)C)C(=O)O[C@@H]4C)ccc(C)c3oc-2c(C)c1=O` reads 0.
With `Cc1c2oc3c(C)c(O)c(N)c(C(=O)N[C@@H]4C(=O)N[C@H](C(C)C)C(=O)N5CCC[C@H]5C(=O)N(C)CC(=O)N(C)[C@@H](C(C)C)C(=O)O[C@@H]4C)c3nc-2c(C(=O)N[C@@H]2C(=O)N[C@H](C(C)C)C(=O)N3CCC[C@H]3C(=O)N(C)CC(=O)N(C)[C@@H](C(C)C)C(=O)O[C@@H]2C)c/c1=N/Cc1ccco1`, the “Delta Tm” value was found to be 5.8.
With `Cc1c2oc3c(C)c(OCc4ccc([N+](=O)[O-])cc4)cc(C(=O)N[C@@H]4C(=O)N[C@H](C(C)C)C(=O)N5CCC[C@H]5C(=O)N(C)CC(=O)N(C)[C@@H](C(C)C)C(=O)O[C@@H]4C)c3nc-2c(C(=O)N[C@@H]2C(=O)N[C@H](C(C)C)C(=O)N3CCC[C@H]3C(=O)N(C)CC(=O)N(C)[C@@H](C(C)C)C(=O)O[C@@H]2C)c(N)c1=O` the figure was 0; with `Cc1c2oc3c(C)c(O)c(N)c(C(=O)N[C@@H]4C(=O)N[C@H](C(C)C)C(=O)N5CCC[C@H]5C(=O)N(C)CC(=O)N(C)[C@@H](C(C)C)C(=O)O[C@@H]4C)c3nc-2c(C(=O)N[C@@H]2C(=O)N[C@H](C(C)C)C(=O)N3CCC[C@H]3C(=O)N(C)CC(=O)N(C)[C@@H](C(C)C)C(=O)O[C@@H]2C)c/c1=N/Cc1ccc(Cl)c(Cl)c1`, 7.
The result for `Cc1c2oc3c(C)ccc(C(=O)N[C@@H]4C(=O)N[C@H](C(C)C)C(=O)N5CCC[C@H]5C(=O)N(C)CC(=O)N(C)[C@@H](C(C)C)C(=O)O[C@@H]4C)c3nc-2c(C(=O)N[C@@H]2C(=O)N[C@H](C(C)C)C(=O)N3CCC[C@H]3C(=O)N(C)CC(=O)N(C)[C@@H](C(C)C)C(=O)O[C@@H]2C)c(NCCCCN)c1=O` reads 1.8; that for `Cc1c2oc3c(C)c(O)c(N)c(C(=O)N[C@@H]4C(=O)N[C@H](C(C)C)C(=O)N5CCC[C@H]5C(=O)N(C)CC(=O)N(C)[C@@H](C(C)C)C(=O)O[C@@H]4C)c3nc-2c(C(=O)N[C@@H]2C(=O)N[C@H](C(C)C)C(=O)N3CCC[C@H]3C(=O)N(C)CC(=O)N(C)[C@@H](C(C)C)C(=O)O[C@@H]2C)c/c1=N/Cc1ccccc1`, 6.6.
With `CCCCCNc1c(C(=O)N[C@@H]2C(=O)N[C@H](C(C)C)C(=O)N3CCC[C@H]3C(=O)N(C)CC(=O)N(C)[C@@H](C(C)C)C(=O)O[C@@H]2C)c2nc3c(C(=O)N[C@@H]4C(=O)N[C@H](C(C)C)C(=O)N5CCC[C@H]5C(=O)N(C)CC(=O)N(C)[C@@H](C(C)C)C(=O)O[C@@H]4C)ccc(C)c3oc-2c(C)c1=O` the figure was 0.
In the case of `CCCCOc1cc(C(=O)N[C@@H]2C(=O)N[C@H](C(C)C)C(=O)N3CCC[C@H]3C(=O)N(C)CC(=O)N(C)[C@@H](C(C)C)C(=O)O[C@@H]2C)c2nc3c(C(=O)N[C@@H]4C(=O)N[C@H](C(C)C)C(=O)N5CCC[C@H]5C(=O)N(C)CC(=O)N(C)[C@@H](C(C)C)C(=O)O[C@@H]4C)c(N)c(=O)c(C)c-3oc2c1C`, the “Delta Tm” value was found to be 2.7.
The result for `Cc1c2oc3c(C)ccc(C(=O)N[C@@H]4C(=O)N[C@H](C(C)C)C(=O)N5CCC[C@H]5C(=O)N(C)CC(=O)N(C)[C@@H](C(C)C)C(=O)O[C@@H]4C)c3nc-2c(C(=O)N[C@@H]2C(=O)N[C@H](C(C)C)C(=O)N3CCC[C@H]3C(=O)N(C)CC(=O)N(C)[C@@H](C(C)C)C(=O)O[C@@H]2C)c(NCCCCCN)c1=O` reads 1.1; that for `CCCNc1c(C(=O)N[C@@H]2C(=O)N[C@H](C(C)C)C(=O)N3CCC[C@H]3C(=O)N(C)CC(=O)N(C)[C@@H](C(C)C)C(=O)O[C@@H]2C)c2nc3c(C(=O)N[C@@H]4C(=O)N[C@H](C(C)C)C(=O)N5CCC[C@H]5C(=O)N(C)CC(=O)N(C)[C@@H](C(C)C)C(=O)O[C@@H]4C)ccc(C)c3oc-2c(C)c1=O`, 1.5; that for `Cc1c2oc3c(C)ccc(C(=O)N[C@@H]4C(=O)N[C@H](C(C)C)C(=O)N5CCC[C@H]5C(=O)N(C)CC(=O)N(C)[C@@H](C(C)C)C(=O)O[C@@H]4C)c3nc-2c(C(=O)N[C@@H]2C(=O)N[C@H](C(C)C)C(=O)N3CCC[C@H]3C(=O)N(C)CC(=O)N(C)[C@@H](C(C)C)C(=O)O[C@@H]2C)c(NCCCCCCCCCCN)c1=O`, 6.6.
The result for `Cc1c2oc3c(C)c(OCc4ccc(Cl)cc4)cc(C(=O)N[C@@H]4C(=O)N[C@H](C(C)C)C(=O)N5CCC[C@H]5C(=O)N(C)CC(=O)N(C)[C@@H](C(C)C)C(=O)O[C@@H]4C)c3nc-2c(C(=O)N[C@@H]2C(=O)N[C@H](C(C)C)C(=O)N3CCC[C@H]3C(=O)N(C)CC(=O)N(C)[C@@H](C(C)C)C(=O)O[C@@H]2C)c(N)c1=O` reads 0.
Turning to `Cc1c2oc3c(C)c(O)c(N)c(C(=O)N[C@@H]4C(=O)N[C@H](C(C)C)C(=O)N5CCC[C@H]5C(=O)N(C)CC(=O)N(C)[C@@H](C(C)C)C(=O)O[C@@H]4C)c3nc-2c(C(=O)N[C@@H]2C(=O)N[C@H](C(C)C)C(=O)N3CCC[C@H]3C(=O)N(C)CC(=O)N(C)[C@@H](C(C)C)C(=O)O[C@@H]2C)cc1=O`, the “Delta Tm” value is given as 6.7.
The result for `CCCCCCCCCCCNc1c(C(=O)N[C@@H]2C(=O)N[C@H](C(C)C)C(=O)N3CCC[C@H]3C(=O)N(C)CC(=O)N(C)[C@@H](C(C)C)C(=O)O[C@@H]2C)c2nc3c(C(=O)N[C@@H]4C(=O)N[C@H](C(C)C)C(=O)N5CCC[C@H]5C(=O)N(C)CC(=O)N(C)[C@@H](C(C)C)C(=O)O[C@@H]4C)ccc(C)c3oc-2c(C)c1=O` reads 0.
Regarding `Cc1c2oc3c(C)c(O)c(N)c(C(=O)N[C@@H]4C(=O)N[C@H](C(C)C)C(=O)N5CCC[C@H]5C(=O)N(C)CC(=O)N(C)[C@@H](C(C)C)C(=O)O[C@@H]4C)c3nc-2c(C(=O)N[C@@H]2C(=O)N[C@H](C(C)C)C(=O)N3CCC[C@H]3C(=O)N(C)CC(=O)N(C)[C@@H](C(C)C)C(=O)O[C@@H]2C)c/c1=N/Cc1ccc[nH]1`, the “Delta Tm” value was determined as 15.8.
The result for `Cc1c2oc3c(C)c(O)c(N)c(C(=O)N[C@@H]4C(=O)N[C@H](C(C)C)C(=O)N5CCC[C@H]5C(=O)N(C)CC(=O)N(C)[C@@H](C(C)C)C(=O)O[C@@H]4C)c3nc-2c(C(=O)N[C@@H]2C(=O)N[C@H](C(C)C)C(=O)N3CCC[C@H]3C(=O)N(C)CC(=O)N(C)[C@@H](C(C)C)C(=O)O[C@@H]2C)c/c1=N/Cc1cccc(Oc2ccccc2)c1` reads 5.3; that for `Cc1c2oc3c(C)ccc(C(=O)N[C@@H]4C(=O)N[C@H](C(C)C)C(=O)N5CCC[C@H]5C(=O)N(C)CC(=O)N(C)[C@@H](C(C)C)C(=O)O[C@@H]4C)c3nc-2c(C(=O)N[C@@H]2C(=O)N[C@H](C(C)C)C(=O)N3CCC[C@H]3C(=O)N(C)CC(=O)N(C)[C@@H](C(C)C)C(=O)O[C@@H]2C)c(NCCCN)c1=O`, 6.2; that for `CCCCCCCOc1cc(C(=O)N[C@@H]2C(=O)N[C@H](C(C)C)C(=O)N3CCC[C@H]3C(=O)N(C)CC(=O)N(C)[C@@H](C(C)C)C(=O)O[C@@H]2C)c2nc3c(C(=O)N[C@@H]4C(=O)N[C@H](C(C)C)C(=O)N5CCC[C@H]5C(=O)N(C)CC(=O)N(C)[C@@H](C(C)C)C(=O)O[C@@H]4C)c(N)c(=O)c(C)c-3oc2c1C`, 0.
With `CCOc1cc(C(=O)N[C@@H]2C(=O)N[C@H](C(C)C)C(=O)N3CCC[C@H]3C(=O)N(C)CC(=O)N(C)[C@@H](C(C)C)C(=O)O[C@@H]2C)c2nc3c(C(=O)N[C@@H]4C(=O)N[C@H](C(C)C)C(=O)N5CCC[C@H]5C(=O)N(C)CC(=O)N(C)[C@@H](C(C)C)C(=O)O[C@@H]4C)c(N)c(=O)c(C)c-3oc2c1C` the figure was 5.9; with `COc1cc(C(=O)N[C@@H]2C(=O)N[C@H](C(C)C)C(=O)N3CCC[C@H]3C(=O)N(C)CC(=O)N(C)[C@@H](C(C)C)C(=O)O[C@@H]2C)c2nc3c(C(=O)N[C@@H]4C(=O)N[C@H](C(C)C)C(=O)N5CCC[C@H]5C(=O)N(C)CC(=O)N(C)[C@@H](C(C)C)C(=O)O[C@@H]4C)c(N)c(=O)c(C)c-3oc2c1C`, 5.5.
With `CCCCCCOc1cc(C(=O)N[C@@H]2C(=O)N[C@H](C(C)C)C(=O)N3CCC[C@H]3C(=O)N(C)CC(=O)N(C)[C@@H](C(C)C)C(=O)O[C@@H]2C)c2nc3c(C(=O)N[C@@H]4C(=O)N[C@H](C(C)C)C(=O)N5CCC[C@H]5C(=O)N(C)CC(=O)N(C)[C@@H](C(C)C)C(=O)O[C@@H]4C)c(N)c(=O)c(C)c-3oc2c1C` the figure was 1.
